Experimental data pooled from the literature.
Protocols differ between the studies behind these lines.
Cell line: HepG2
Read-out: cell growth or viability

SMILES	technique	time	CC50
CCOCC(=O)N1CCC[C@H](C(=O)NCc2nc(-c3ccccc3)cs2)C1	ATP luminescence	96 h	> 50 µM
O=C1C=C2NCCc3c[nH]c(c32)C1=O	MTT	72 h	50 µM
CC[C@@](N)(c1cnc(C(F)(F)F)c(Cl)c1)c1c2ncn(C3CC3)c(=O)c2nn1C	ATP luminescence	–	> 50 µM
CCCCCCCNC[C@@H](O)c1cc(Cl)cc2c1-c1ccc(Cl)cc1C2	–	48 h	5 µM
Cn1nc2c(=O)n(C3CC3)ncc2c1[C@](O)(c1cnc(C(F)(F)F)c(Cl)c1)C(F)(F)F	ATP luminescence	–	38 µM
COCC(=O)N1CCC[C@@H](C(=O)NCc2nc(-c3ccccc3)cs2)C1	ATP luminescence	96 h	> 50 µM
O[C@@H](CN[C@@H](COCC1CC1)Cc1ccccc1)c1cc(Cl)cc2c1-c1ccc(Cl)cc1C2	–	48 h	19.9 µM
O=C1C(NCCc2c[nH]c3ccccc23)=CC2=NCCc3c[nH]c1c32	MTT	72 h	4 µM
COCC(=O)N1CCC[C@H](C(=O)NCc2nc(-c3ccc(C#N)cc3)cs2)C1	ATP luminescence	96 h	> 50 µM
CCCCCCCCNC[C@@H](O)c1cc(Cl)cc2c1-c1ccc(Cl)cc1C2	–	48 h	9 µM
O=C1c2ccccc2-n2c1nc1ccccc1c2=O	ATP luminescence	–	6 to 9 µM
O=C1C(NCCc2ccc(O)cc2)=CC2=NCCc3c[nH]c1c32	MTT	72 h	4 µM
CCOCC(=O)N1CCC[C@H](C(=O)NCc2nc(-c3ccc(C)nc3)cs2)C1	ATP luminescence	96 h	> 50 µM
Cn1cc2c3c1C(=O)C(NCCc1ccc(O)cc1)=CC3=[N+](C)CC2	MTT	72 h	0.5 µM
CCCCCCNC[C@H](O)c1cc(Cl)cc2c1-c1ccc(Cl)cc1C2	–	48 h	4.8 µM
